{"source": "ChEMBL document CHEMBL1649442", "about": "“Genetic determinants of resistance to fusidic acid among clinical bacteremia isolates of Staphylococcus aureus” (2009)", "assay_type_in_all_cases": "functional", "key": {"Staphylococcus aureus [1]": {"system": "Staphylococcus aureus", "experiment": "Antimicrobial activity against cadXD coding sequence deficient Staphylococcus aureus isolate 27624 expressing FusB by Etest", "procedure,_shortened": "(§1)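 Fusidic acid-resistant S. aureus bacteremia clinical isolates, originally from Statens Serum Institut. MIC read by Etest on Mueller-Hinton agar, following the manufacturer's instructions. Liquid cultures grown in LB at 37°C with shaking at 200 rpm. fusB and cadXD presence checked by PCR and sequencing.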"}, "Staphylococcus aureus [2]": {"system": "Staphylococcus aureus", "experiment": "Antimicrobial activity against cadX coding sequence deficient Staphylococcus aureus isolate 28410 expressing FusC C90T mutant and harboring pMW2 by Etest"}, "Staphylococcus aureus [3]": {"system": "Staphylococcus aureus", "experiment": "Antimicrobial activity against cadXD coding sequence deficient Staphylococcus aureus isolate 28332 expressing FusB by Etest", "procedure,_shortened": "as §1"}, "Staphylococcus aureus [4]": {"system": "Staphylococcus aureus", "experiment": "Antimicrobial activity against cadX coding sequence deficient Staphylococcus aureus isolate 27962 expressing FusA Met453Ile mutant and harboring pMW2 by Etest"}, "Staphylococcus aureus [5]": {"system": "Staphylococcus aureus", "experiment": "Antimicrobial activity against Staphylococcus aureus RN4220 transformed with Staphylococcus aureus isolate 27980 carrying pUB101 expressing cadX coding sequence by Etest", "procedure,_shortened": "(§2)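 Plasmid DNA was extracted from each clinical bacteremia isolate after overnight growth in LB with 0.5% glycine, using lysostaphin/lysozyme/proteinase K lysis and alkaline lysis. It was electroporated into restriction-negative S. aureus RN4220 (2.3 kV, 25 μF, 100 Ω) and transformants were selected on NYE agar with ampicillin 1 μg/ml at 37°C. Fusidic acid MIC was read by Etest on Mueller-Hinton agar following the manufacturer's instructions.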"}, "Staphylococcus aureus [6]": {"system": "Staphylococcus aureus", "experiment": "Antimicrobial activity against Staphylococcus aureus isolate 27844 expressing FusA Ala376Val, Leu461Phe, Asp463Gly, Ala655Pro mutant and harboring pMW2 carrying cadX coding sequence by Etest"}, "Staphylococcus aureus [7]": {"system": "Staphylococcus aureus", "experiment": "Antimicrobial activity against cadXD coding sequence deficient Staphylococcus aureus isolate 27856 expressing FusB by Etest", "procedure,_shortened": "as §1"}, "Staphylococcus aureus [8]": {"system": "Staphylococcus aureus", "experiment": "Antimicrobial activity against Staphylococcus aureus isolate 28130 expressing FusA Leu461Ser mutant pMW2 carrying cadX coding sequence by Etest"}, "Staphylococcus aureus [9]": {"system": "Staphylococcus aureus", "experiment": "Antimicrobial activity against cadXD coding sequence deficient Staphylococcus aureus isolate 27971 expressing FusB by Etest", "procedure,_shortened": "as §1"}, "Staphylococcus aureus [10]": {"system": "Staphylococcus aureus", "experiment": "Antimicrobial activity against Staphylococcus aureus RN4220 transformed with Staphylococcus aureus isolate 28332 carrying pUB101 cadX coding sequence by Etest", "procedure,_shortened": "as §2"}, "Staphylococcus aureus [11]": {"system": "Staphylococcus aureus", "experiment": "Antimicrobial activity against cadXD coding sequence deficient Staphylococcus aureus isolate 27980 expressing FusB by Etest", "procedure,_shortened": "as §1"}, "Staphylococcus aureus [12]": {"system": "Staphylococcus aureus", "experiment": "Antimicrobial activity against Staphylococcus aureus RN4220 transformed with Staphylococcus aureus isolate 27971 carrying pUB101 expressing cadX coding sequence by Etest", "procedure,_shortened": "as §2"}, "Staphylococcus aureus [13]": {"system": "Staphylococcus aureus", "experiment": "Antimicrobial activity against Staphylococcus aureus RN4220 transformed with Staphylococcus aureus isolate 28444 carrying pUB101 expressing cadX coding sequence by Etest", "procedure,_shortened": "as §2"}, "Staphylococcus aureus [14]": {"system": "Staphylococcus aureus", "experiment": "Antimicrobial activity against Staphylococcus aureus isolate 27971 expressing FusB and harboring pUB101 carrying cadX coding sequence by Etest"}, "Staphylococcus aureus [15]": {"system": "Staphylococcus aureus", "experiment": "Antimicrobial activity against cadX coding sequence deficient Staphylococcus aureus isolate 28150 expressing FusC and harboring pMW2 by Etest"}, "Staphylococcus aureus [16]": {"system": "Staphylococcus aureus", "experiment": "Antimicrobial activity against cadX coding sequence deficient Staphylococcus aureus isolate 28414 expressing FusC C90T mutant and harboring pMW2 by Etest"}, "Staphylococcus aureus [17]": {"system": "Staphylococcus aureus", "experiment": "Antimicrobial activity against cadX coding sequence deficient Staphylococcus aureus isolate 28400 expressing FusC C90T mutant and harboring pMW2 by Etest"}, "Staphylococcus aureus [18]": {"system": "Staphylococcus aureus", "experiment": "Antimicrobial activity against Staphylococcus aureus isolate 27980 expressing FusB and harboring pUB101 carrying cadX coding sequence by Etest"}, "Staphylococcus aureus [19]": {"system": "Staphylococcus aureus", "experiment": "Antimicrobial activity against Staphylococcus aureus isolate 28084 expressing FusC and harboring pMW2 carrying cadX coding sequence by Etest"}, "Staphylococcus aureus [20]": {"system": "Staphylococcus aureus", "experiment": "Antimicrobial activity against cadXD coding sequence deficient Staphylococcus aureus isolate 28444 expressing FusB by Etest", "procedure,_shortened": "as §1"}, "Staphylococcus aureus [21]": {"system": "Staphylococcus aureus", "experiment": "Antimicrobial activity against Staphylococcus aureus isolate 28444 expressing FusB and harboring pUB101 carrying cadX coding sequence by Etest"}, "Staphylococcus aureus [22]": {"system": "Staphylococcus aureus", "experiment": "Antimicrobial activity against Staphylococcus aureus isolate 27856 expressing FusB and harboring pUB101 carrying cadX coding sequence by Etest"}, "Staphylococcus aureus [23]": {"system": "Staphylococcus aureus", "experiment": "Antimicrobial activity against Staphylococcus aureus RN4220 transformed with Staphylococcus aureus isolate 27624 carrying pUB101 expressing cadX coding sequence by Etest", "procedure,_shortened": "as §2"}, "Staphylococcus aureus [24]": {"system": "Staphylococcus aureus", "experiment": "Antimicrobial activity against Staphylococcus aureus isolate 28332 expressing FusB and harboring pUB101 carrying cadX coding sequence by Etest"}, "Staphylococcus aureus [25]": {"system": "Staphylococcus aureus", "experiment": "Antimicrobial activity against Staphylococcus aureus isolate 27731 expressing FusA Ala71Val, Asp189Gly, Pro406Leu mutant and harboring pMW2 carrying cadX coding sequence by Etest"}, "Staphylococcus aureus [26]": {"system": "Staphylococcus aureus", "experiment": "Antimicrobial activity against Staphylococcus aureus isolate 28362 expressing FusA Val90Ile mutant by Etest"}, "Staphylococcus aureus [27]": {"system": "Staphylococcus aureus", "experiment": "Antimicrobial activity against Staphylococcus aureus isolate 27624 expressing FusB and harboring pUB101 carrying cadX coding sequence by Etest"}, "Staphylococcus aureus [28]": {"system": "Staphylococcus aureus", "experiment": "Antimicrobial activity against cadX coding sequence deficient Staphylococcus aureus isolate 27768 expressing FusA Leu461Ser mutant and harboring pMW2 by Etest"}, "Staphylococcus aureus [29]": {"system": "Staphylococcus aureus", "experiment": "Antimicrobial activity against Staphylococcus aureus isolate 27657 expressing FusC by Etest"}, "Staphylococcus aureus [30]": {"system": "Staphylococcus aureus", "experiment": "Antimicrobial activity against Staphylococcus aureus isolate 28416 expressing FusC by Etest"}, "Staphylococcus aureus [31]": {"system": "Staphylococcus aureus", "experiment": "Antimicrobial activity against Staphylococcus aureus RN4220 transformed with Staphylococcus aureus isolate 27856 carrying pUB101 expressing cadX coding sequence by Etest", "procedure,_shortened": "as §2"}, "Staphylococcus aureus [32]": {"system": "Staphylococcus aureus", "experiment": "Antimicrobial activity against cadX coding sequence deficient Staphylococcus aureus isolate 28335 expressing FusC C90T mutant and harboring pMW2 by Etest"}}}
{"smiles": "CC(=O)O[C@H]1C[C@@]2(C)[C@@H](C[C@@H](O)[C@H]3[C@@]4(C)CC[C@@H](O)[C@@H](C)[C@@H]4CC[C@@]32C)/C1=C(\\CCC=C(C)C)C(=O)O", "note": "[FUSIDIC ACID]", "values": [{"measurement": "MIC", "setting": "Staphylococcus aureus [1]", "value": 0.094, "unit": "µg/mL"}, {"measurement": "MIC", "setting": "Staphylococcus aureus [2]", "value": 6, "unit": "µg/mL"}, {"measurement": "MIC", "setting": "Staphylococcus aureus [3]", "value": 0.125, "unit": "µg/mL"}, {"measurement": "MIC", "setting": "Staphylococcus aureus [4]", "value": 4, "unit": "µg/mL"}, {"measurement": "MIC", "setting": "Staphylococcus aureus [5]", "value": 8, "unit": "µg/mL"}, {"measurement": "MIC", "setting": "Staphylococcus aureus [6]", "value": 256, "unit": "µg/mL"}, {"measurement": "MIC", "setting": "Staphylococcus aureus [7]", "value": 0.094, "unit": "µg/mL"}, {"measurement": "MIC", "setting": "Staphylococcus aureus [8]", "value": 6, "unit": "µg/mL"}, {"measurement": "MIC", "setting": "Staphylococcus aureus [9]", "value": 0.094, "unit": "µg/mL"}, {"measurement": "MIC", "setting": "Staphylococcus aureus [10]", "value": 8, "unit": "µg/mL"}, {"measurement": "MIC", "setting": "Staphylococcus aureus [11]", "value": 0.094, "unit": "µg/mL"}, {"measurement": "MIC", "setting": "Staphylococcus aureus [12]", "value": 8, "unit": "µg/mL"}, {"measurement": "MIC", "setting": "Staphylococcus aureus [13]", "value": 8, "unit": "µg/mL"}, {"measurement": "MIC", "setting": "Staphylococcus aureus [14]", "value": 8, "unit": "µg/mL"}, {"measurement": "MIC", "setting": "Staphylococcus aureus [15]", "value": 8, "unit": "µg/mL"}, {"measurement": "MIC", "setting": "Staphylococcus aureus [16]", "value": 6, "unit": "µg/mL"}, {"measurement": "MIC", "setting": "Staphylococcus aureus [17]", "value": 6, "unit": "µg/mL"}, {"measurement": "MIC", "setting": "Staphylococcus aureus [18]", "value": 12, "unit": "µg/mL"}, {"measurement": "MIC", "setting": "Staphylococcus aureus [19]", "value": 12, "unit": "µg/mL"}, {"measurement": "MIC", "setting": "Staphylococcus aureus [20]", "value": 0.064, "unit": "µg/mL"}, {"measurement": "MIC", "setting": "Staphylococcus aureus [21]", "value": 12, "unit": "µg/mL"}, {"measurement": "MIC", "setting": "Staphylococcus aureus [22]", "value": 8, "unit": "µg/mL"}, {"measurement": "MIC", "setting": "Staphylococcus aureus [23]", "value": 8, "unit": "µg/mL"}, {"measurement": "MIC", "setting": "Staphylococcus aureus [24]", "value": 12, "unit": "µg/mL"}, {"measurement": "MIC", "setting": "Staphylococcus aureus [25]", "value": 8, "unit": "µg/mL"}, {"measurement": "MIC", "setting": "Staphylococcus aureus [26]", "value": 8, "unit": "µg/mL"}, {"measurement": "MIC", "setting": "Staphylococcus aureus [27]", "value": 6, "unit": "µg/mL"}, {"measurement": "MIC", "setting": "Staphylococcus aureus [28]", "value": 8, "unit": "µg/mL"}, {"measurement": "MIC", "setting": "Staphylococcus aureus [29]", "value": 8, "unit": "µg/mL"}, {"measurement": "MIC", "setting": "Staphylococcus aureus [30]", "value": 8, "unit": "µg/mL"}, {"measurement": "MIC", "setting": "Staphylococcus aureus [31]", "value": 8, "unit": "µg/mL"}, {"measurement": "MIC", "setting": "Staphylococcus aureus [32]", "value": 8, "unit": "µg/mL"}]}
